ChEMBL document CHEMBL1123134, “Diterpenoid sweeteners. Synthesis and sensory evaluation of stevioside analogues with improved organoleptic properties” (1985)

Key:
Format in all cases: functional
Homo sapiens [1] = organism: Homo sapiens; assay: Sensory evaluation was done for sweetness at a concentration of 534 p.p.m. against compound potency calculated on a molar basis.
Summary of the method: (§1)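 Sweetness tasted in solutions held near pH ~7, so carboxylic acids are ionized. Potency is reported two ways: on a weight basis (Pw) and on a molar basis (Pm).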

Homo sapiens [2] = organism: Homo sapiens; assay: Sensory evaluation was done at a concentration of 534 p.p.m. against property of bitterness.
Summary of the method: (§2)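 Aqueous sample solutions were tasted at about pH 7, so carboxylic acids were in ionized form.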

Homo sapiens [3] = organism: Homo sapiens; assay: Sensory evaluation was done for sweetness at a concentration of 534 p.p.m. against sample intensity relative to 10% sucrose.; summary of the method: as §1
Homo sapiens [4] = organism: Homo sapiens; assay: Sensory evaluation was done for sweetness at a concentration of 534 p.p.m. against compound potency calculated on weight basis.; summary of the method: as §1
Homo sapiens [5] = organism: Homo sapiens; assay: Sensory evaluation was done at a concentration of 534 p.p.m. against other properties.; summary of the method: as §2
Homo sapiens [6] = organism: Homo sapiens; assay: Sensory evaluation was done at a concentration of 534 p.p.m. against property of sweetness.; summary of the method: as §2
Homo sapiens [7] = organism: Homo sapiens; assay: Sensory evaluation was done at a concentration of 631 p.p.m. against property of bitterness.; summary of the method: as §2
Homo sapiens [8] = organism: Homo sapiens; assay: Sensory evaluation was done for sweetness at a concentration of 631 p.p.m. against sample intensity relative to 10% sucrose.; summary of the method: as §1
Homo sapiens [9] = organism: Homo sapiens; assay: Sensory evaluation was done for sweetness at a concentration of 631 p.p.m. against compound potency calculated on weight basis.; summary of the method: as §1
Homo sapiens [10] = organism: Homo sapiens; assay: Sensory evaluation was done at a concentration of 631 p.p.m. against other properties.; summary of the method: as §2
Homo sapiens [11] = organism: Homo sapiens; assay: Sensory evaluation was done at a concentration of 631 p.p.m. against property of sweetness.; summary of the method: as §2
Homo sapiens [12] = organism: Homo sapiens; assay: Sensory evaluation was done for sweetness at a concentration of 631 p.p.m. against compound potency calculated on a molar basis.; summary of the method: as §1
Homo sapiens [13] = organism: Homo sapiens; assay: Sensory evaluation was done for sweetness at a concentration of 3000 p.p.m. against compound potency calculated on weight basis.
Summary of the method: (§3)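 Sensory evaluation of the samples in solution at pH ~7, where carboxylic acids are ionized.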

Homo sapiens [14] = organism: Homo sapiens; assay: Sensory evaluation was done for sweetness at a concentration of 3000 p.p.m. against sample intensity relative to 10% sucrose.; summary of the method: as §3
Homo sapiens [15] = organism: Homo sapiens; assay: Sensory evaluation was done at a concentration of 3000 p.p.m. against other properties.; summary of the method: as §3
Homo sapiens [16] = organism: Homo sapiens; assay: Sensory evaluation was done for sweetness at a concentration of 3000 p.p.m. against compound potency calculated on a molar basis.; summary of the method: as §3
Homo sapiens [17] = organism: Homo sapiens; assay: Sensory evaluation was done at a concentration of 3000 p.p.m. against property of sweetness.; summary of the method: as §3
Homo sapiens [18] = organism: Homo sapiens; assay: Sensory evaluation was done at a concentration of 3000 p.p.m. against property of bitterness.; summary of the method: as §3
Homo sapiens [19] = organism: Homo sapiens; assay: Sensory evaluation was done for sweetness at a concentration of 550 p.p.m. against compound potency calculated on a molar basis.; summary of the method: as §1
Homo sapiens [20] = organism: Homo sapiens; assay: Sensory evaluation was done at a concentration of 550 p.p.m. against property of bitterness.; summary of the method: as §2
Homo sapiens [21] = organism: Homo sapiens; assay: Sensory evaluation was done at a concentration of 550 p.p.m. against property of sweetness.; summary of the method: as §2
Homo sapiens [22] = organism: Homo sapiens; assay: Sensory evaluation was done for sweetness at a concentration of 550 p.p.m. against compound potency calculated on weight basis.; summary of the method: as §1
Homo sapiens [23] = organism: Homo sapiens; assay: Sensory evaluation was done at a concentration of 550 p.p.m. against other properties.; summary of the method: as §2
Homo sapiens [24] = organism: Homo sapiens; assay: Sensory evaluation was done for sweetness at a concentration of 550 p.p.m. against sample intensity relative to 10% sucrose.; summary of the method: as §1
Homo sapiens [25] = organism: Homo sapiens; assay: Sensory evaluation was done at a concentration of 634 p.p.m. against property of bitterness.; summary of the method: as §2
Homo sapiens [26] = organism: Homo sapiens; assay: Sensory evaluation was done at a concentration of 634 p.p.m. against other properties.; summary of the method: as §2
Homo sapiens [27] = organism: Homo sapiens; assay: Sensory evaluation was done at a concentration of 634 p.p.m. against property of sweetness.; summary of the method: as §2
Homo sapiens [28] = organism: Homo sapiens; assay: Sensory evaluation was done for sweetness at a concentration of 634 p.p.m. against compound potency calculated on weight basis.; summary of the method: as §1
Homo sapiens [29] = organism: Homo sapiens; assay: Sensory evaluation was done for sweetness at a concentration of 634 p.p.m. against compound potency calculated on a molar basis.; summary of the method: as §1
Homo sapiens [30] = organism: Homo sapiens; assay: Sensory evaluation was done for sweetness at a concentration of 634 p.p.m. against sample intensity relative to 10% sucrose.; summary of the method: as §1
Homo sapiens [31] = organism: Homo sapiens; assay: Sensory evaluation was done for sweetness at a concentration of 650 p.p.m. against compound potency calculated on a molar basis.; summary of the method: as §1
Homo sapiens [32] = organism: Homo sapiens; assay: Sensory evaluation was done at a concentration of 650 p.p.m. against property of bitterness.; summary of the method: as §2
Homo sapiens [33] = organism: Homo sapiens; assay: Sensory evaluation was done at a concentration of 650 p.p.m. against other properties.; summary of the method: as §2
Homo sapiens [34] = organism: Homo sapiens; assay: Sensory evaluation was done for sweetness at a concentration of 650 p.p.m. against sample intensity relative to 10% sucrose.; summary of the method: as §1
Homo sapiens [35] = organism: Homo sapiens; assay: Sensory evaluation was done for sweetness at a concentration of 650 p.p.m. against compound potency calculated on weight basis.; summary of the method: as §1
Homo sapiens [36] = organism: Homo sapiens; assay: Sensory evaluation was done at a concentration of 650 p.p.m. against property of sweetness.; summary of the method: as §2

C=C1C[C@@]23CC[C@H]4[C@@](C)(CCC[C@@]4(C)C(=O)OCCCS(=O)(=O)[O-])[C@@H]2CC[C@]1(O[C@H]1O[C@H](CO)[C@@H](O)[C@H](O)[C@H]1O[C@@H]1O[C@H](CO)[C@@H](O)[C@H](O)[C@H]1O)C3.[Na+]
Pm (Homo sapiens [1]): 360 | Sensory evaluation (Homo sapiens [2]): 4 | Ip (Homo sapiens [3]): 0.8 | Pw (Homo sapiens [4]): 160 | Sensory evaluation (Homo sapiens [5]): 4 | Sensory evaluation (Homo sapiens [6]): 92

C=C1C[C@@]23CC[C@H]4[C@@](C)(CCC[C@@]4(C)C(=O)OCCC(S(=O)(=O)[O-])S(=O)(=O)[O-])[C@@H]2CC[C@]1(O[C@H]1O[C@H](CO)[C@@H](O)[C@H](O)[C@H]1O[C@@H]1O[C@H](CO)[C@@H](O)[C@H](O)[C@H]1O)C3.[Na+].[Na+]
Sensory evaluation (Homo sapiens [7]): 0 | Ip (Homo sapiens [8]): 0.8 | Pw (Homo sapiens [9]): 120 | Sensory evaluation (Homo sapiens [10]): 4 | Sensory evaluation (Homo sapiens [11]): 96 | Pm (Homo sapiens [12]): 310

CC12CC[C@](C)(C(=O)O)CC1C1=CC(=O)[C@@H]3[C@@]4(C)CC[C@H](O[C@H]5O[C@H](C(=O)O)[C@@H](O)[C@H](O)[C@H]5O[C@@H]5O[C@H](C(=O)O)[C@@H](O)[C@H](O)[C@H]5O)C(C)(C)[C@@H]4CC[C@@]3(C)[C@]1(C)CC2.N (stereo partly specified)
Pw (Homo sapiens [13]): 33 | Ip (Homo sapiens [14]): 1 | Sensory evaluation (Homo sapiens [15]): 13 | Pm (Homo sapiens [16]): 90 | Sensory evaluation (Homo sapiens [17]): 84 | Sensory evaluation (Homo sapiens [18]): 3

C=C1C[C@@]23CC[C@H]4[C@@](C)(CCC[C@@]4(C)C(=O)OC(CCC(=O)[O-])C(=O)O)[C@@H]2CC[C@]1(O[C@@H]1O[C@@H](CO)[C@@H](O)[C@H](O)[C@@H]1O[C@@H]1O[C@@H](CO)[C@@H](O)[C@H](O)[C@@H]1O)C3.[Na+] (stereo partly specified)
Pm (Homo sapiens [19]): 380 | Sensory evaluation (Homo sapiens [20]): 2 | Sensory evaluation (Homo sapiens [21]): 84 | Pw (Homo sapiens [22]): 160 | Sensory evaluation (Homo sapiens [23]): 10 | Ip (Homo sapiens [24]): 0.9

C=C1C[C@@]23CC[C@H]4[C@@](C)(CCC[C@@]4(C)C(=O)OCC(=O)O)[C@@H]2CC[C@]1(O[C@@H]1O[C@@H](CO)[C@@H](O)[C@H](O)[C@@H]1O[C@@H]1O[C@@H](CO)[C@@H](O)[C@H](O)[C@@H]1O)C3
Sensory evaluation (Homo sapiens [25]): 19 | Sensory evaluation (Homo sapiens [26]): 1 | Sensory evaluation (Homo sapiens [27]): 80 | Pw (Homo sapiens [28]): 140 | Pm (Homo sapiens [29]): 310 | Ip (Homo sapiens [30]): 0.9

C=C1C[C@@]23CC[C@H]4[C@@](C)(CCC[C@@]4(C)C(=O)OCCCCS(=O)(=O)[O-])[C@@H]2CC[C@]1(O[C@@H]1O[C@@H](CO)[C@@H](O)[C@H](O)[C@@H]1O[C@@H]1O[C@@H](CO)[C@@H](O)[C@H](O)[C@@H]1O)C3.[Na+]
Pm (Homo sapiens [31]): 290 | Sensory evaluation (Homo sapiens [32]): 17 | Sensory evaluation (Homo sapiens [33]): 4 | Ip (Homo sapiens [34]): 0.8 | Pw (Homo sapiens [35]): 120 | Sensory evaluation (Homo sapiens [36]): 79
